Measurements from paper PMC8177775 (Cancer Science, 2021).
Entries after “also recorded” stand apart in the source; their conditions may differ.

System: Japanese patients with solid tumors
Experiment: Phase I dose-escalation study: safety, tolerability, DLT and MTD
Format: in vivo, human
Conditions: for Dose-limiting toxicities (DLTs): cycle 1
Summary of the method: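 Oral test compound (tosylate salt) was given QD on days 1–21 of 28-day cycles in cohorts of 3–6 patients at 60, 90 or 120 mg. Escalation used a modified continual reassessment method (Bayesian logistic regression, escalation with overdose control). DLT window was cycle 1 (28 days). AEs were coded with MedDRA 18.0 and graded by CTCAE v4.0 (Japanese). Analysis covered patients receiving ≥1 dose.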

[1] = Cohort 1 60 mg/d (n = 3), All grades
[2] = Cohort 1 60 mg/d (n = 3), Grade ≥ 3
[3] = Cohort 2 90 mg/d (n = 11), All grades
[4] = Cohort 2 90 mg/d (n = 11), Grade ≥ 3
[5] = Cohort 3 120 mg/d (n = 4), All grades

## CC1(C)CCC2(CC1)N[C@@H](C(=O)N[C@@H]1CC[C@@H](C(N)=O)OC1)[C@H](c1ccnc(Cl)c1F)[C@]21C(=O)Nc2cc(Cl)ccc21 [milademetan, Milademetan]
60 mg/day
  Dose interruptions: 2 n
90 mg/day
  Dose interruptions: 5 n
120 mg/day
  Dose interruptions: 3 n
120 mg/day cohort
  Dose-limiting toxicities (DLTs): three events of platelet count decreased and one nausea; also recorded: Four DLTs were observed in four patients
60-mg and 90-mg cohorts
  Dose-limiting toxicities (DLTs): No DLTs occurred
[1]
  TEAE: Alanine aminotransferase increased: 1 (33.3) n (%)
  TEAE: Anemia: 0 (0.0) n (%)
  TEAE: Aspartate aminotransferase increased: 0 (0.0) n (%)
  TEAE: Constipation: 2 (66.7) n (%)
  TEAE: Decreased appetite: 2 (66.7) n (%)
  TEAE: Diarrhea: 0 (0.0) n (%)
  TEAE: Disease progression: 0 (0.0) n (%)
  TEAE: Fatigue: 2 (66.7) n (%)
  TEAE: Hypoalbuminemia: 1 (33.3) n (%)
  TEAE: Hyponatremia: 0 (0.0) n (%)
  TEAE: Hypophosphataemic rickets: 0 (0.0) n (%)
  TEAE: Jaundice cholestatic: 0 (0.0) n (%)
  TEAE: Lymphangiosis carcinomatosa: 1 (33.3) n (%)
  TEAE: Lymphocyte count decreased: 1 (33.3) n (%)
  TEAE: Nausea: 3 (100.0) n (%)
  TEAE: Neutrophil count decreased: 0 (0.0) n (%)
  TEAE: Platelet count decreased: 0 (0.0) n (%)
  TEAE: Pyrexia: 0 (0.0) n (%)
  TEAE: Sepsis: 0 (0.0) n (%)
  TEAE: Urinary tract infection: 0 (0.0) n (%)
  TEAE: Vomiting: 0 (0.0) n (%)
  TEAE: White blood cell count decreased: 1 (33.3) n (%)
[2]
  TEAE: Alanine aminotransferase increased: 0 (0.0) n (%)
  TEAE: Anemia: 0 (0.0) n (%)
  TEAE: Aspartate aminotransferase increased: 0 (0.0) n (%)
  TEAE: Constipation: 0 (0.0) n (%)
  TEAE: Decreased appetite: 0 (0.0) n (%)
  TEAE: Diarrhea: 0 (0.0) n (%)
  TEAE: Disease progression: 0 (0.0) n (%)
  TEAE: Fatigue: 0 (0.0) n (%)
  TEAE: Hypoalbuminemia: 0 (0.0) n (%)
  TEAE: Hyponatremia: 0 (0.0) n (%)
  TEAE: Hypophosphataemic rickets: 0 (0.0) n (%)
  TEAE: Jaundice cholestatic: 0 (0.0) n (%)
  TEAE: Lymphangiosis carcinomatosa: 1 (33.3) n (%)
  TEAE: Lymphocyte count decreased: 0 (0.0) n (%)
  TEAE: Nausea: 0 (0.0) n (%)
  TEAE: Neutrophil count decreased: 0 (0.0) n (%)
  TEAE: Platelet count decreased: 0 (0.0) n (%)
  TEAE: Pyrexia: 0 (0.0) n (%)
  TEAE: Sepsis: 0 (0.0) n (%)
  TEAE: Urinary tract infection: 0 (0.0) n (%)
  TEAE: Vomiting: 0 (0.0) n (%)
  TEAE: White blood cell count decreased: 0 (0.0) n (%)
[3]
  TEAE: Alanine aminotransferase increased: 1 (9.1) n (%)
  TEAE: Anemia: 7 (63.6) n (%)
  TEAE: Aspartate aminotransferase increased: 2 (18.2) n (%)
  TEAE: Constipation: 2 (18.2) n (%)
  TEAE: Decreased appetite: 6 (54.5) n (%)
  TEAE: Diarrhea: 3 (27.3) n (%)
  TEAE: Disease progression: 0 (0.0) n (%)
  TEAE: Fatigue: 6 (54.5) n (%)
  TEAE: Hypoalbuminemia: 6 (54.5) n (%)
  TEAE: Hyponatremia: 3 (27.3) n (%)
  TEAE: Hypophosphataemic rickets: 1 (9.1) n (%)
  TEAE: Jaundice cholestatic: 1 (9.1) n (%)
  TEAE: Lymphangiosis carcinomatosa: 0 (0.0) n (%)
  TEAE: Lymphocyte count decreased: 1 (9.1) n (%)
  TEAE: Nausea: 7 (63.6) n (%)
  TEAE: Neutrophil count decreased: 3 (27.3) n (%)
  TEAE: Platelet count decreased: 8 (72.7) n (%)
  TEAE: Pyrexia: 3 (27.3) n (%)
  TEAE: Sepsis: 0 (0.0) n (%)
  TEAE: Urinary tract infection: 1 (9.1) n (%)
  TEAE: Vomiting: 3 (27.3) n (%)
  TEAE: White blood cell count decreased: 6 (54.5) n (%)
[4]
  TEAE: Alanine aminotransferase increased: 1 (9.1) n (%)
  TEAE: Anemia: 3 (27.3) n (%)
  TEAE: Aspartate aminotransferase increased: 0 (0.0) n (%)
  TEAE: Constipation: 0 (0.0) n (%)
  TEAE: Decreased appetite: 0 (0.0) n (%)
  TEAE: Diarrhea: 0 (0.0) n (%)
  TEAE: Disease progression: 0 (0.0) n (%)
  TEAE: Fatigue: 0 (0.0) n (%)
  TEAE: Hypoalbuminemia: 0 (0.0) n (%)
  TEAE: Hyponatremia: 1 (9.1) n (%)
  TEAE: Hypophosphataemic rickets: 1 (9.1) n (%)
  TEAE: Jaundice cholestatic: 1 (9.1) n (%)
  TEAE: Lymphangiosis carcinomatosa: 0 (0.0) n (%)
  TEAE: Lymphocyte count decreased: 0 (0.0) n (%)
  TEAE: Nausea: 0 (0.0) n (%)
  TEAE: Neutrophil count decreased: 0 (0.0) n (%)
  TEAE: Platelet count decreased: 1 (9.1) n (%)
  TEAE: Pyrexia: 0 (0.0) n (%)
  TEAE: Sepsis: 0 (0.0) n (%)
  TEAE: Urinary tract infection: 1 (9.1) n (%)
  TEAE: Vomiting: 0 (0.0) n (%)
  TEAE: White blood cell count decreased: 0 (0.0) n (%)
[5]
  TEAE: Alanine aminotransferase increased: 2 (50.0) n (%)
  TEAE: Anemia: 2 (50.0) n (%)
  TEAE: Aspartate aminotransferase increased: 2 (50.0) n (%)
  TEAE: Constipation: 1 (25.0) n (%)
  TEAE: Decreased appetite: 3 (75.0) n (%)
  TEAE: Diarrhea: 2 (50.0) n (%)
  TEAE: Disease progression: 1 (25.0) n (%)
  TEAE: Fatigue: 1 (25.0) n (%)
  TEAE: Hypoalbuminemia: 1 (25.0) n (%)
  TEAE: Hyponatremia: 2 (50.0) n (%)
